Bioassay records deposited in PubChem BioAssay by several laboratories.
Hits are enriched below; roughly 3.8% of the tested compounds scored in any of these assays.
OX1R antag-1: human HCRTR1 antagonism | O43613 | CHO/OX1R cells, Fluo-8 calcium fluorescence, orexin A | inhibition, % at 5 µM | 330,000 tested, 0.43% active | AID 434989;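 active = inhibition above its plate's threshold, mean inhibition of all tested compounds on the plate plus 3 SD, cut at about 37% in these data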;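 note: 0% = orexin A challenge wells and 100% = SB-334867-A antagonist wells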
OX1R antag-2: antagonists of human orexin 1 receptor (OX1R); O43613; OX1R-expressing cells, FRET antagonist read-out; inhibition, % at 6.6 µM; 330,000 tested, 1.8% active; in the data active = inhibition mostly above about 38%, no sharp cut-off; inactive = mostly below about 40%;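 note: 0% = agonist challenge alone and 100% = reference antagonist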
GPR7 antagonist: human neuropeptides B/W receptor 1 antagonism; inhibition, % at 4.4 µM; GPR7-expressing cells, fluorescence antagonist assay; 290,000 tested, 1.1% active; AID 1861; in the data active = inhibition above about 16%, passing the limit was not always enough;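 note: cells stimulated with the agonist NPW; 0% = agonist with vehicle and 100% = vehicle without agonist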
Target sequence (P48145 whole entry, looked up): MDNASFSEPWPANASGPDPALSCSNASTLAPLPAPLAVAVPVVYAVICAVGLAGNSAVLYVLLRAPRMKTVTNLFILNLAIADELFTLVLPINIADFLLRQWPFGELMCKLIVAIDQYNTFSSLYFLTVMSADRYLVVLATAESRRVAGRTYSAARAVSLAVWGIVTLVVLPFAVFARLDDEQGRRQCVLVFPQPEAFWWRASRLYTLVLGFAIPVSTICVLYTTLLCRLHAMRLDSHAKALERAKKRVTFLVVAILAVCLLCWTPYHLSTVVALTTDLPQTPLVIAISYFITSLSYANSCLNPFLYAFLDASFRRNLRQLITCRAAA
CHO parental Ca: counter-screen: ATP calcium response change in parental CHO cells; parental CHO-K1, ATP-induced calcium, Fluo-8 fluorescence; inhibition, % at 5.6 µM; 330,000 tested, 0.63% active;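 active = inhibition above that plate's mean sample inhibition plus 3 SD, cut at about 26% in these data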;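 note: 0% = ATP-challenged DMSO wells and 100% = DMSO wells without ATP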
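Assay system: parental CHO cells; Read-out basis: percent inhibition of ATP-evoked calcium rise, normalized to controls; Benchmarks: ATP and no-ATP DMSO wells; Compound dosing: single nominal dose of 5.6 µM per compound; Signal: Fluo-8 calcium dye fluorescence; Also added: ATP as calcium-mobilizing challenge; Repeats: singlicate.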
MPTP inh: permeability transition pore inhibition; isolated mouse mitochondria, Ca2+ swelling absorbance, 30 min; inhibition, % at 10 µM; 360,000 tested, 1.4% active; AID 602449;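 active = inhibition of 50% or more, scaled per plate between neutral and stimulator controls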;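 note: 0% = DMSO wells given calcium and 100% = 1 mM EGTA wells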
GPR7 antag conf: confirmation of human GPR7 antagonists. shares compounds with GPR7 antagonist. GPR7-expressing cells, calcium fluorescence antagonist mode. inhibition, % at 4.4 µM. 2,400 tested, 52% active. AID 1952; in the data active = inhibition above about 24%;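 note: stimulated with the GPR7 agonist NPW; 0% = agonist plus vehicle and 100% = vehicle alone without agonist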
MCHR1 antagonist: MCHR1 (human) antagonism in GPR7 counter-screen; AID 2148; 2,400 tested, 62% active; shares compounds with GPR7 antagonist; MCHR1-expressing cells, fluorescence antagonist assay; inhibition, % at 4.4 µM; in the data active = inhibition above about 22%;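 note: 0% = vehicle with agonist and 100% = vehicle without agonist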
An asterisk follows results filed as active.

For C/C(=N\NC(N)=O)c1c(O)n(C)c(=O)n(C)c1=O the results were OX1R antag-1 -10, OX1R antag-2 14, GPR7 antagonist -15, CHO parental Ca 35* and MPTP inh -3.
O=[N+]([O-])c1ccc(N2CCCCCC2)c2nonc12 was read as OX1R antag-1 102*, OX1R antag-2 103*, GPR7 antagonist 41*, CHO parental Ca 93*, MPTP inh 1, GPR7 antag conf 51* and MCHR1 antagonist 61*.
C=C1C(O)[C@@H]2O[C@]3(CC[C@H](/C=C/C(C)[C@@H]4CC(C)=CC5(O[C@H](C[C@@](C)(O)C(=O)O)CCC5O)O4)O3)CC[C@H]2O[C@@H]1C(O)CC(C)[C@H]1OC2(CCCCO2)CCC1C (stereo not given in full) was read as OX1R antag-1 34, OX1R antag-2 50* and CHO parental Ca -10.
Screening Cn1ncnc2c(=O)n(C)c(=O)nc1-2 returned OX1R antag-1 8, OX1R antag-2 103*, CHO parental Ca -17 and MPTP inh 1.
`CCCCn1c(=O)c(C(=O)Nc2ccccc2F)c(O)c2ccccc21` gave OX1R antag-1 -12, OX1R antag-2 6, GPR7 antagonist 96*, CHO parental Ca 12, MPTP inh 3, GPR7 antag conf -29 and MCHR1 antagonist -3.
For OC1(c2ccc(F)cc2)CC2CCC(C1)N2Cc1nnnn1C1CCCCC1 (stereo not given) the results were OX1R antag-1 -26, OX1R antag-2 2, GPR7 antagonist 33*, CHO parental Ca -7, MPTP inh 0, GPR7 antag conf 26* and MCHR1 antagonist 17.
For C/C(=N\N1CCCCCC1)c1c(O)n(C)c(=O)n(C)c1=O the results were OX1R antag-1 -7, OX1R antag-2 18, GPR7 antagonist -7 and CHO parental Ca 0.
Screening COc1ccc(CCNCc2ccccc2F)cc1OC returned OX1R antag-1 -22, OX1R antag-2 8, GPR7 antagonist -8, CHO parental Ca -18 and MPTP inh 1.
Screening CCOC(=O)CNC(=O)N1Cc2cc(N3CCOCC3)ccc2-n2nncc2C1 returned MPTP inh -1.
For OCCN1C2CCC1CC(O)(c1ccc(F)cc1)C2 (stereo not given) the results were OX1R antag-1 -11, OX1R antag-2 9, GPR7 antagonist -11, CHO parental Ca 5 and MPTP inh -1.
O=[N+]([O-])c1ccc(N2CCCCCC2)c2ncccc12 was read as OX1R antag-1 -9, OX1R antag-2 24, GPR7 antagonist -5, CHO parental Ca -13 and MPTP inh 3.
For CCCC1(CC(C)C)C(=O)NC(=S)NC1=O the results were MPTP inh 0.
Screening COc1ccccc1CN1CCN(C(=O)COc2cccc(C)c2)CC1 returned OX1R antag-1 -16, OX1R antag-2 1, GPR7 antagonist 15*, CHO parental Ca -11 and MPTP inh -2.
COC1=CC(=O)[C@]2(C=C1OC)OC[C@@H]1Oc3c(ccc4c3C=CC(C)(C)O4)C(=O)[C@@H]12 was read as OX1R antag-1 60*, OX1R antag-2 33 and CHO parental Ca 62*.
`C=C(C)[C@@]12OC3(c4ccccc4)O[C@@H]1C1[C@@H]4O[C@]4(CO)[C@@H](O)[C@]4(O)C(=O)C(C)=C[C@H]4[C@@]1(O3)[C@H](C)[C@H]2OC(=O)/C=C/C=C/c1ccccc1` (stereo not given in full) gave OX1R antag-1 -18, OX1R antag-2 24, CHO parental Ca -15 and MPTP inh 2.
Screening O=[N+]([O-])c1ccc(N2CCCCC2)c2ncccc12 returned OX1R antag-1 -23, OX1R antag-2 44, GPR7 antagonist -3, CHO parental Ca -6 and MPTP inh -4.
COc1ccc(CN2CCN(C(=O)COc3cccc(C)c3)CC2)c(OC)c1 was read as GPR7 antagonist 7 and MPTP inh -7.
For Cc1cccc(NC(=O)C(C)N2CC=C(c3ccccc3)CC2)c1 (stereo not given) the results were OX1R antag-1 -37, OX1R antag-2 15, GPR7 antagonist 4, CHO parental Ca -19 and MPTP inh 2.
OC1/C(=C/c2ccccc2F)N2CCC1CC2 (stereo not given) was read as OX1R antag-1 9, OX1R antag-2 9, GPR7 antagonist 10, CHO parental Ca 9 and MPTP inh -2.
`COCc1cc(OC(=O)N(C)C)nc(-c2ccccc2)n1` gave OX1R antag-1 -5, OX1R antag-2 -5, GPR7 antagonist -3, CHO parental Ca -10 and MPTP inh 1.
For COc1cc(CNCCc2c[nH]c3ccccc23)cc(OC)c1 the results were OX1R antag-1 -10, OX1R antag-2 -4, GPR7 antagonist 38*, CHO parental Ca -3, MPTP inh 0, GPR7 antag conf 22 and MCHR1 antagonist 31*.
For Nc1ncc([N+](=O)[O-])s1 the results were OX1R antag-1 0, OX1R antag-2 36*, CHO parental Ca -7 and MPTP inh -1.
CCOc1ccccc1CNCCc1ccc2c(c1)OCO2 was read as OX1R antag-1 -30, OX1R antag-2 14, GPR7 antagonist 6, CHO parental Ca -16 and MPTP inh 1.
CCCCCSc1cc(O)c(C(CNC)C(C)C)cc1OC (stereo not given) was read as OX1R antag-1 -11, OX1R antag-2 14, GPR7 antagonist 29*, CHO parental Ca -6, MPTP inh 15, GPR7 antag conf 42* and MCHR1 antagonist 37*.
`COc1cc(CNCCc2c[nH]c3ccccc23)cc(OC)c1OC` gave MPTP inh 0.
For OC12CCCCC1C(c1ccccc1)NCC2 (stereo not given) the results were OX1R antag-1 4, OX1R antag-2 -2, GPR7 antagonist 23*, CHO parental Ca 5, MPTP inh 1, GPR7 antag conf 8 and MCHR1 antagonist -1.
CN(C)c1ccc(-[n+]2c(-c3ccccc3)cc(-c3ccccc3)cc2-c2ccccc2)cc1 was read as GPR7 antagonist 59*, MPTP inh 2, GPR7 antag conf 79* and MCHR1 antagonist 78*.
For O=c1[nH]c(=S)n(C2CCCCC2)c(O)c1/C=N/N1CCOCC1 the results were OX1R antag-1 -1, OX1R antag-2 3, GPR7 antagonist -15, CHO parental Ca -15 and MPTP inh -1.
For CCOc1ccc(Cl)cc1CNCCc1ccccc1F the results were OX1R antag-1 -32, OX1R antag-2 15, GPR7 antagonist 33*, CHO parental Ca -18, MPTP inh 0, GPR7 antag conf 49* and MCHR1 antagonist 37*.
For CCOc1ccc([N+](=O)[O-])cc1CNCCc1ccccc1 the results were OX1R antag-1 -27, OX1R antag-2 38, GPR7 antagonist 44*, CHO parental Ca -14 and MPTP inh -1.
